Assay results gathered from unrelated publications.
Protocols differ between the studies behind these lines.
Target: Serine/threonine-protein kinase WNK3 (WNK3, Homo sapiens, UniProt Q9BYP7)

SMILES | test | setting | remaining binding [%]
CN(c1nccc(-c2cnn3ncccc23)n1)C1CC1 | binding | 1 µM | 100
CCC(=O)N[C@H]1CC[C@@H](C(=O)N(C)c2ccc(-c3nc4ccccc4o3)cc2)C1 | cell-free assay, competition with immobilised ligand | 1 µM | 92
O=C(NCCCN1CCOCC1)c1ccc(Nc2ncc(Cl)c(-c3ccc(Cl)s3)n2)cc1 | binding, competition with immobilised ligand | 1 µM | 100
C[C@H]1CCN(c2nccc(-c3cnn4ncccc34)n2)C1 | binding | 1 µM | 98
O=C(Nc1c[nH]nc1C(=O)NC1CCNCC1)c1cc(F)cc(F)c1 | binding, competition with immobilised ligand | 1 µM | 100
CN(C)c1nccc(-c2cnc3ncccn23)n1 | binding | 1 µM | 67
CNCc1ccccc1-c1csc([C@H](C)Nc2nc(C)nc3cc(OC)c(OC)cc23)c1 | cell-free assay, competition with immobilised ligand | 1 µM | 98
Cc1cnc(Nc2ccc(C(=O)N3CCC(N4CCCC4)CC3)cc2)nc1-c1cc2ccccc2s1 | binding, competition with immobilised ligand | 1 µM | 100
c1cncc(-c2cccc(Nc3nccc(NC4CCCCC4)n3)c2)c1 | binding, competition with immobilised ligand | 10 µM | 94
CO[C@@H](C)c1c(Nc2ccc([C@H](N(C)C(=O)C3CCS(=O)(=O)CC3)C(F)(F)F)cc2)cnc2cc(Cl)nn12 | cell-free assay, competition with immobilised ligand | 1 µM | 95
CN(C)c1ncc(F)c(-c2cnn3ncccc23)n1 | binding | 1 µM | 90
O=C(c1ccc(Nc2ncc(Cl)c(-c3ccc(Cl)s3)n2)cc1)N1CCC(N2CCCC2)CC1 | binding, competition with immobilised ligand | 1 µM | 73
CN(C)c1nccc(-c2cnn3ncccc23)n1 | binding | 1 µM | 100
C[C@@H](c1ccc(-n2cnc3c(N)ncnc32)cc1)N1CCc2nn(C)c(Cc3ccccc3)c2C1=O | binding, competition with immobilised ligand | 0.1 µM | 100
O=S(=O)(NC1CCC(c2cc(F)ccc2F)(S(=O)(=O)c2ccc(Cl)cc2)CC1)C(F)(F)F (stereo not shown) | cell-free assay, competition with immobilised ligand | 1 µM | 100
Nc1ncc2c(n1)-c1c([nH]c3ccc(C#CC4CC4)cc13)CCCC2 | binding, competition with immobilised ligand | 1 µM | 89
CN([C@@H]1CCc2c(CC(=O)O)c3cc(S(C)(=O)=O)ccc3n2C1)S(=O)(=O)c1ccc(F)cc1 | cell-free assay, competition with immobilised ligand | 1 µM | 83
Cc1cnn2ncc(-c3ccnc(N(C)C)n3)c2c1 | binding | 1 µM | 85
Cc1cc(-n2nc(Cc3cc(F)cc(C(F)(F)F)c3)nc2C)ccc1C(N)=O | cell-free assay, competition with immobilised ligand | 1 µM | 100
COc1cnc(Nc2cccc(S(N)(=O)=O)c2)nc1N1CCN(c2ccccc2)C(=O)C1 | binding, competition with immobilised ligand | 1 µM | 97
N[C@@H]1CCN(c2nccc(-c3cnn4ncccc34)n2)C1 | binding | 1 µM | 98
CC1=C(C#N)[C@@H](c2ccc3[nH]nc(C)c3c2)C(C#N)=C(c2ccc(Cl)cc2)N1 | cell-free assay, competition with immobilised ligand | 1 µM | 100
